Laboratory results taken from ChEMBL document CHEMBL3243962, “Antileukemic activity of derivatives of 1,2-dimethyl-3,4-bis(hydroxymethyl)-5-phenylpyrrole bis(N-methylcarbamate)” (J Med Chem, 1979).

Legend:
[1] = test system: Mus musculus; assay: Toxicity in mouse P388 cells allografted CD2F1 mouse assessed as mouse survival at 6.25 mg/kg, ip of total 9 doses starting 24 hrs post tumor inoculation measured on day 5 of inoculation relative to control; format: organism-based; design: dose 6.25 mg/kg, route intraperitoneal; settings: in vivo
Outline: (§1)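 Male CD2F1 mice bearing ip P388 leukemia (6×10^6 cells) were dosed ip with nine daily doses in distilled water–Tween 80 suspension, starting 24 h after inoculation. Survivors per group of 6 were counted on day 5, i.e. 4 days after the first dose. Body-weight change of treated minus control mice was also recorded.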

[2] = test system: Mus musculus; assay: Toxicity in mouse P388 cells allografted CD2F1 mouse assessed as mouse survival at 12.5 mg/kg, ip of total 9 doses starting 24 hrs post tumor inoculation measured on day 5 of inoculation relative to control; format: organism-based; design: dose 12.5 mg/kg, route intraperitoneal; settings: in vivo; outline: as §1
[3] = test system: P388; assay: Antitumor activity against mouse P388 cells allografted in CD2F1 mouse assessed as increase in mouse survival at 6.25 mg/kg, ip of total 9 doses starting 24 hrs post tumor inoculation measured on day 5 of inoculation relative to control; format: functional; settings: route intraperitoneal
Outline: (§2)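 Male CD2F1 mice inoculated ip with 6×10^6 P388 leukemia cells. Dosing was ip as a suspension in distilled water–Tween 80, nine daily doses starting 24 h after inoculation. Activity was read as median survival time of treated vs control mice (% T/C); % T/C ≥ 120 was considered significant. Groups were 6 mice.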

[4] = test system: Mus musculus; assay: Toxicity in mouse P388 cells allografted CD2F1 mouse assessed as mouse survival at 25 mg/kg, ip of total 9 doses starting 24 hrs post tumor inoculation measured on day 5 of inoculation relative to control; format: organism-based; design: dose 25 mg/kg, route intraperitoneal; settings: in vivo; outline: as §1
[5] = test system: Mus musculus; assay: Toxicity in mouse P388 cells allografted CD2F1 mouse assessed as mouse survival at 3.12 mg/kg, ip of total 9 doses starting 24 hrs post tumor inoculation measured on day 5 of inoculation relative to control; format: organism-based; design: dose 3.12 mg/kg, route intraperitoneal; settings: in vivo; outline: as §1
[6] = test system: Mus musculus; assay: Toxicity in mouse P388 cells allografted CD2F1 mouse assessed as body weight loss at 50 mg/kg, ip of total 9 doses starting 24 hrs post tumor inoculation measured on day 5 of inoculation relative to control; format: organism-based; design: dose 50 mg/kg, route intraperitoneal; settings: in vivo
Outline: (§3)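 Male CD2F1 mice inoculated ip with 6×10^6 P388 leukemia cells. Compounds given ip as distilled water–Tween 80 suspension, nine daily doses starting 24 h after inoculation; six mice per dose group. Treated-minus-control body-weight change (T − C) and toxicity-day survivors recorded on day 5 (4 days after first dose).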

[7] = test system: P388; assay: Antitumor activity against mouse P388 cells allografted in CD2F1 mouse assessed as increase in mouse survival at 25 mg/kg, ip of total 9 doses starting 24 hrs post tumor inoculation measured on day 5 of inoculation relative to control; format: functional; settings: route intraperitoneal; outline: as §2
[8] = test system: Mus musculus; assay: Toxicity in mouse P388 cells allografted CD2F1 mouse assessed as body weight loss at 12.5 mg/kg, ip of total 9 doses starting 24 hrs post tumor inoculation measured on day 5 of inoculation relative to control; format: organism-based; design: dose 12.5 mg/kg, route intraperitoneal; settings: in vivo; outline: as §3
[9] = test system: P388; assay: Antitumor activity against mouse P388 cells allografted in CD2F1 mouse assessed as increase in mouse survival at 12.5 mg/kg, ip of total 9 doses starting 24 hrs post tumor inoculation measured on day 5 of inoculation relative to control; format: functional; settings: route intraperitoneal; outline: as §2
[10] = test system: P388; assay: Antitumor activity against mouse P388 cells allografted in CD2F1 mouse assessed as increase in mouse survival at 50 mg/kg, ip of total 9 doses starting 24 hrs post tumor inoculation measured on day 5 of inoculation relative to control; format: functional; settings: route intraperitoneal; outline: as §2
[11] = test system: P388; assay: Antitumor activity against mouse P388 cells allografted in CD2F1 mouse assessed as increase in mouse survival at 3.12 mg/kg, ip of total 9 doses starting 24 hrs post tumor inoculation measured on day 5 of inoculation relative to control; format: functional; settings: route intraperitoneal; outline: as §2
[12] = test system: Mus musculus; assay: Toxicity in mouse P388 cells allografted CD2F1 mouse assessed as body weight loss at 6.25 mg/kg, ip of total 9 doses starting 24 hrs post tumor inoculation measured on day 5 of inoculation relative to control; format: organism-based; design: dose 6.25 mg/kg, route intraperitoneal; settings: in vivo; outline: as §3
[13] = test system: Mus musculus; assay: Toxicity in mouse P388 cells allografted CD2F1 mouse assessed as body weight loss at 3.12 mg/kg, ip of total 9 doses starting 24 hrs post tumor inoculation measured on day 5 of inoculation relative to control; format: organism-based; design: dose 3.12 mg/kg, route intraperitoneal; settings: in vivo; outline: as §3
[14] = test system: Mus musculus; assay: Toxicity in mouse P388 cells allografted CD2F1 mouse assessed as body weight loss at 25 mg/kg, ip of total 9 doses starting 24 hrs post tumor inoculation measured on day 5 of inoculation relative to control; format: organism-based; design: dose 25 mg/kg, route intraperitoneal; settings: in vivo; outline: as §3

Question: `CNC(=O)OCc1c(COC(=O)NC)c(-c2ccc(SC)cc2)n(C)c1C` was tested. Which Activity [1] did it give?
Answer: Non-toxic

Question: What about the Activity [2] of the same molecule?
Answer: Non-toxic

Question: What about the T/C [3] of the same molecule?
Answer: 143%

Question: What about the Activity [4] of the same molecule?
Answer: Non-toxic

Question: What about the Activity [5] of the same molecule?
Answer: Non-toxic

Question: And the Activity [6]?
Answer: 2.9 g

Question: And the T/C [7]?
Answer: 144%

Question: What about the Activity [8] of the same molecule?
Answer: 4.3 g

Question: What about the T/C [9] of the same molecule?
Answer: 144%

Question: What about the T/C [10] of the same molecule?
Answer: 150%

Question: What about the T/C [11] of the same molecule?
Answer: 187%

Question: And the Activity [12]?
Answer: 1.4 g

Question: What about the Activity [13] of the same molecule?
Answer: 2.1 g

Question: And the Activity [14]?
Answer: 3.1 g
